Measured values reported in ChEMBL document CHEMBL4396899, “Synthesis of N-hydroxycinnamoyl amide derivatives and evaluation of their anti-oxidative and anti-tyrosinase activities” (Bioorg Med Chem, 2019).
pIC50: −log10 of the molar value. Calls of active or inactive are those of the source. The rule behind the calls is not given here.

What was measured:
[1] = Antioxidant activity assessed as DPPH free radical scavenging activity incubated for 30 mins in dark condition by spectrophotometric analysis; format: functional
Outline: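 Test samples dissolved in absolute ethanol at a range of concentrations; 1 mL mixed with 1 mL 0.2 mM DPPH in ethanol, kept in the dark 30 min, absorbance read at 517 nm against an ethanol blank. L-ascorbic acid as positive control. Triplicate measurements; IC50 taken from the dose-response curve by linear regression interpolation.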

[2] = biological target: T1, Tyrosinase (Agaricus bisporus) (UniProt O42713); assay: Inhibition of mushroom tyrosinase at 1 g/L using […] as substrate measured after 30 mins
T1 sequence (whole entry): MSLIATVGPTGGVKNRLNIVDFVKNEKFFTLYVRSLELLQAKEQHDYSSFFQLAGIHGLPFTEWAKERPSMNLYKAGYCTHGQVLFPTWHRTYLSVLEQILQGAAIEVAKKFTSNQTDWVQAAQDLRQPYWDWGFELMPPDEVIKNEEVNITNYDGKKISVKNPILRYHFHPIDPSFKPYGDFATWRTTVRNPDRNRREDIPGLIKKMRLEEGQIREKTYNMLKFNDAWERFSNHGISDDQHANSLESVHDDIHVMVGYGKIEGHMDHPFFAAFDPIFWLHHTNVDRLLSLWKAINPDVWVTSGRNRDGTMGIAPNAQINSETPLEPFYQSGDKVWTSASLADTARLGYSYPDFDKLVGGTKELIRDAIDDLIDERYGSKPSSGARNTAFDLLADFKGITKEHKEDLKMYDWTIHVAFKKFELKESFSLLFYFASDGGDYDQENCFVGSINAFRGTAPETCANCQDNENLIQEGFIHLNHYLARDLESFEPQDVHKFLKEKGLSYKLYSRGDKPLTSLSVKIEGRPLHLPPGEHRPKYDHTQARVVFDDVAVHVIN
Outline: (§1)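 Substrate L-tyrosine (0.507 g/L stock in HCl/0.2 M phosphate buffer pH 6.8). Inhibitor stock 1 g/L in DMSO, replaced by DMSO for the reference. Mushroom tyrosinase (200 U/mL stock in 0.2 M phosphate buffer pH 6.8) added last. Incubated 37 °C for 30 min, absorbance read at 475 nm. Percent inhibition from blank-corrected absorbances; triplicate; ferulic acid as positive control.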

[3] = Antioxidant activity assessed as hydroxyl radical scavenging activity incubated for 1 hr by spectrophotometric analysis; format: functional
Outline: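 Phenanthroline (0.75 mM in ethanol), 0.2 M phosphate buffer pH 7.4, sample in DMSO and 0.75 mM FeSO4 (1 mL each) mixed, then 1 mL 0.01% H2O2 added. Incubated 1 h at 37 °C in a water bath, absorbance read at 536 nm. Triplicate; IC50 (mM) by regression interpolation.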

Tyrosinase = biological target: T2, Tyrosinase (Agaricus bisporus, UniProt O42713); assay: Inhibition of mushroom tyrosinase using […] as substrate measured after 30 mins; outline: as §1
T2 sequence (O42713 whole entry): T1 sequence (whole entry)

Structure (SMILES) | pIC50 [1] | inhibition [2] | pIC50 [3] | pIC50 (Tyrosinase)
COc1cc(/C=C/C(=O)O)ccc1OC(C)=O | < 3.30 | Active |  | 
CCOC(=O)[C@H](CC(C)C)NC(=O)/C=C/c1ccc(OC(C)=O)c(OC)c1 | < 3.30 | Active |  | 
CCOC(=O)[C@H](C)NC(=O)/C=C/c1ccc(O)c(OC)c1 | 4.33 | Active |  | 
CCOC(=O)[C@H](Cc1ccccc1)NC(=O)/C=C/c1ccc(O)c(O)c1 | 4.48 |  | 3.53 | < 4.54
CCOC(=O)[C@@H](NC(=O)/C=C/c1ccc(OC(C)=O)c(OC)c1)C(C)C | < 3.30 | Active |  | 
O=C1O[C@H]([C@@H](O)CO)C(O)=C1O [ASCORBIC ACID] | 4.09 |  | 2.79 | 
CCOC(=O)[C@@H](NC(=O)/C=C/c1ccc(O)c(O)c1)[C@@H](C)CC | 4.36 |  | 3.39 | 
CCOC(=O)[C@@H](NC(=O)/C=C/c1ccc(O)c(OC)c1)C(C)C | 4.22 | Active |  | 
CCOC(=O)[C@H](CC(C)C)NC(=O)/C=C/c1ccc(O)c(OC)c1 | 4.25 | Active |  | 
COc1cc(/C=C/C(=O)O)ccc1O [FERULATE] | 4.45 | Active |  | 
CCOC(=O)[C@H](C)NC(=O)/C=C/c1ccc(OC(C)=O)c(OC)c1 | 3.32 | Active |  | 
CCOC(=O)[C@H](Cc1ccccc1)NC(=O)/C=C/c1ccc(O)c(OC)c1 |  |  |  | > 6.74

More lines, now with the values ahead:

pIC50 [1] | inhibition [2] | pIC50 [3] | pIC50 (Tyrosinase) | Structure (SMILES)
4.53 |  | 3.67 |  | CCOC(=O)[C@H](C)NC(=O)/C=C/c1ccc(O)c(O)c1
4.73 |  | 3.47 |  | CCOC(=O)CNC(=O)/C=C/c1ccc(O)c(O)c1
4.56 |  | 3.54 |  | O=C(O)/C=C/c1ccc(O)c(O)c1 [CAFFEIC ACID]
4.71 |  | 3.46 |  | CCOC(=O)[C@@H](NC(=O)/C=C/c1ccc(O)c(O)c1)C(C)C
4.54 |  | 3.43 |  | CCOC(=O)[C@H](CC(C)C)NC(=O)/C=C/c1ccc(O)c(O)c1
